The source made the active and inactive calls. The calls are words filed in the database; no cut-off is given here.
Columns and labels:
LNCaP = assay: Antiproliferative activity against human LNCaP cells after 72 hrs by MTS assay; assay type: functional, cell-based
Method in brief: (§1)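 Cells seeded at 2000 per well, exposed to varying compound concentrations for 72 h. Viability read by MTS assay. IC50 values are means of two separate experiments, each run in triplicate.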

PC-3 = assay: Antiproliferative activity against human PC3 cells after 72 hrs by MTS assay; assay type: functional, cell-based; conditions: PC-3, 72 h; method in brief: as §1
DU-145 = assay: Antiproliferative activity against human DU145 cells after 72 hrs by MTS assay; assay type: functional, cell-based; conditions: DU-145, 72 h; method in brief: as §1
[1] = target: Signal transducer and activator of transcription 3 (Homo sapiens) (UniProt P40763); assay: Inhibition of STAT3 binding to DNA
MCF7 = assay: Antiproliferative activity against human MCF7 cells after 72 hrs by MTS assay; assay type: functional, cell-based; conditions: MCF7, 72 h; method in brief: as §1

Chain of Signal transducer and activator of transcription 3 (Homo sapiens) (P40763 whole entry): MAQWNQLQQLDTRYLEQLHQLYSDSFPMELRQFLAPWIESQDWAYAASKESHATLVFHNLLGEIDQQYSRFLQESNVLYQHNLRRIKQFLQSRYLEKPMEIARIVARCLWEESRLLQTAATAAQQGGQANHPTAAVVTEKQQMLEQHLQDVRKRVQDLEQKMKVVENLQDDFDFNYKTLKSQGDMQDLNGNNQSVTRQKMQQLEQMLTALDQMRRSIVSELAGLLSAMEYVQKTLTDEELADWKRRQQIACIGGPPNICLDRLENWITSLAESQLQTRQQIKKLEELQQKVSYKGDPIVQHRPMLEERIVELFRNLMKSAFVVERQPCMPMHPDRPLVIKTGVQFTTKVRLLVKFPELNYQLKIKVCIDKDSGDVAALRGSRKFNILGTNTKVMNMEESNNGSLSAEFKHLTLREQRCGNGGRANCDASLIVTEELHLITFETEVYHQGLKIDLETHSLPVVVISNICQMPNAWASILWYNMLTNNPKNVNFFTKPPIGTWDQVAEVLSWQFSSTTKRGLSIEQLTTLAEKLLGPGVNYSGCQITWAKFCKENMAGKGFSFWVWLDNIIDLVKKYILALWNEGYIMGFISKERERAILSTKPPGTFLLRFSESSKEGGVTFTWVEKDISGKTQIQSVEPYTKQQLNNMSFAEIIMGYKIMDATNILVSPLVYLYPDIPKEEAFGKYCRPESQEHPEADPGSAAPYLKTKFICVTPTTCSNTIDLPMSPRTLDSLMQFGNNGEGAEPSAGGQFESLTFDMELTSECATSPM

SMILES | IC50 (LNCaP) [µM] | IC50 (PC-3) [µM] | IC50 (DU-145) [µM] | Activity [1] | IC50 (MCF7) [µM]
CC(=O)c1cccc2c1C(=O)c1c(O)cccc1C2=O | 31.5 | 32.4 | 31.5 | – | –
COc1cccc2c1C(=O)c1cccc(C(C)=O)c1C2=O | > 100 | > 100 | > 100 | – | –
C[C@@H]1CC(=O)c2c(ccc3c2C(=O)c2cccc(O)c2C3=O)C1 [OCHROMYCINONE] | – | 18.7 | 12.2 | Active | 124
CC(=O)c1cccc2c1C(=O)c1cccc(O)c1C2=O | 34.1 | 13.4 | 16.2 | – | 88.5
COc1cccc2c1C(=O)c1c(C(C)=O)cccc1C2=O | > 100 | > 100 | > 100 | – | –
